For series [1] the following is noted: cited from earlier work.
In the next series the test system is diabetic db/db mice. Briefly: Chronic efficacy study. It is filed as in vivo. To be noted: for HbA1c value attenuated from baseline / body weight increase: 25 nmol/kg s.c. once daily for 4 weeks, n = 5; for reduction of AUC glucose 0–210 min, OGTT day 15: chronic study, 25 nmol/kg s.c. once daily, day 15, n = 5.
The test system of series [2] is blood glucose of non-fasted db/db mice. The series is described as follows: Hypoglycemic duration assay. To be noted: single s.c. dose 25 nmol/kg, 0 to 36 h, n = 5. It is filed as in vivo, C57BL/6 db/db mice. The gist of the method: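 Non-fasted male C57BL/6 db/db mice with free food and water were randomised into groups (n = 5). Each got one s.c. dose of 25 nmol/kg test compound, or PBS as control. Tail-blood glucose was read by glucometer at 0, 0.5, 1, 2, 4, 6, 8, 10, 24 and 36 h. […] Data are mean ± SD, one-way ANOVA with Tukey test.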

The conditions of series [3]: phase 2b, oral, adults with obesity; cited from earlier work.
Setting [4] is: phase III study (SURPASS-1), across all doses.

The source of these data is publication PMC10951637 (iScience, 2024).

Consider “tirzepatide: imbalanced GLP-1R/GIPR co-agonist, fatty diacid conjugated to K”, for which the weight loss entry in series [1] (in T2D treatment and in obesity independent of diabetes) is given as “more than 20%”. For the same compound, in series [1] (setting [4]), the “incidence of gastrointestinal disorders” value is 28–41% and the study drug discontinuation is listed as 3–7%.
For exendin-4: GLP-1R mono-agonist, in the series with diabetic db/db mice, the “HbA1c value attenuated from baseline” value is “approximately 15%”; the body weight increase is recorded as around 6.9%; the “reduction of AUC glucose 0–210 min, OGTT day 15” value was around 18%. Further, the “glucose AUC0–36h (in words)” value in series [2] is “comparable to that of the PBS group”.
Regarding liraglutide, in the series on diabetic db/db mice, the “HbA1c value attenuated from baseline” value was around 30%; the body weight increase is given as around 7.4%; the “reduction of AUC glucose 0–210 min, OGTT day 15” value is recorded as around 40%.
For `N#Cc1ccc(COc2cccc(C3CCN(Cc4nc5ccc(C(=O)O)cc5n4C[C@@H]4CCO4)CC3)n2)c(F)c1` [Danuglipron], in series [3], the discontinuation rate result is “greater than 50%”, the rate of diarrhea is reported as 25%, the rate of nausea is 73% and the rate of vomiting is recorded as 47%.
